The text below walks through data of the RNAGym collection of RNA variant scans (doi:10.1002/anie.201605470).

B1: Osa-1-4 twister ribozyme (parent)
chain: CCGCCUAACACUGCCAAUGCCGGUCCCAAGCCCGGAUAAAAGUGGAGGGGGCGG

Variants of B1 are the subject of this data set. Description: self-cleavage, relative activity (ratio to wild type); higher = more cleavage; co-transcriptional. The method in brief: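 In vitro transcription at 37 °C for 2 h allowed the twister ribozyme to cleave itself as it was made. Its 54-nucleotide Oryza sativa template had been synthesised with 97 % wild-type base and 1 % of each other base at the 48 positions downstream of the cleavage site. A template-switching oligonucleotide was used for reverse transcription, followed by PCR amplification and deep sequencing. Whether reads carried upstream sequence set the cleavage status, and relative activity is the fraction cleaved normalised to wild type.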
CCGCCUAACACCGCCAAUGCCGGUCCCAAGCCCGGAUAAAAAUGGAGGGGGCGG [G42A U12C]: the self-cleavage stood at 0.1. Take CCGCCUAACACAGCCAAUGCCGGUCCCAAGCCCGGAUAAAAAUGGAGGGGGCGG [G42A U12A]: the self-cleavage was determined as 0.15. For CCGCCUAACACGGCCAAUGCCGGUCCCAAGCCCGGAUAAAAAUGGAGGGGGCGG [G42A U12G] the value was 0.09; for CCGCCUAACACUGCCAAUGCCGGUCCCAAGCCCGGAUAAAAAGGGAGGGGGCGG [G42A U43G], 0.16; for CCGCCUAACACUGCCAAUGCCGGUCCCAAGCCCGGAUAAAAACGGAGGGGGCGG [G42A U43C], 0.11.

Turning to CCGCCUAACACUGCCAAUGCCGGUCCCAAGCCCGGAUAAAAAAGGAGGGGGCGG [G42A U43A], the self-cleavage is 0.16. To CCGCCUAACACUGCCAAUGCCGGUCCCAAGCCCGGAUAAAAAUGGAGGGGGCGU [G42A G54U] belongs 0.8; to CCGCCUAACACUGCCAAUGCCGGUCCCAAGCCCGGAUAAAAAUGGAGGGGGCGA [G42A G54A], 0.76; to CCGCCUAACACUGCCAAUGCCGGUCCCAAGCCCGGAUAAAAAUGGAGGGGGCGC [G42A G54C], 0.82. For CCGCCUAACACUGCCAAUGCCGGUCCCAAGCCCGGAUAAAAUUGGAGGGGGCGG [G42U], the self-cleavage was determined as 0.14. To CCGCCUAACACUGCCAAUGCCGGUCCCAAGCCCGGAUAAAACUGGAGGGGGCGG [G42C] belongs 0.4; to CCGCCUAACACUGCCAAUGCCGGUCCCAAGCCCGGAUAAAAAUGGAGGGGCCGG [G42A G51C], 0.06; to CCGCCUAACACUGCCAAUGCCGGUCCCAAGCCCGGAUAAAAAUGGAGGGGUCGG [G42A G51U], 0.1. Take CCGCCUAACACUGCCAAUGCCGGUCCCAAGCCCGGAUAAAAUUGGAGGGGUCGG [G42U G51U]: the self-cleavage is 0.07. For CCGCCUAACACUGCCAAUGCCGGUCCCAAGCCCGGAUAAAAUUGGAGGGGCCGG [G42U G51C] the value was 0.04. Consider CCGCCUAACACUGCCAAUGCCGGUCCCAAGCCCGGAUAAAAUUGGAGGGGACGG [G42U G51A], for which the self-cleavage was determined as 0.1. To CCGCCUAACACUGCCAAUGCCGGUCCCAAGCCCGGAUAAAAUUGAAGGGGGCGG [G42U G45A] belongs 0.05. As for CCGCCUAACACUGCCAAUGCCGGUCCCAAGCCCGGAUAAAAUUGUAGGGGGCGG [G42U G45U], the self-cleavage came to 0.04.

Consider CCGCCUAACACUGCCAAUGCCGGUCCCAAGCCCGGAUAAAAUUGCAGGGGGCGG [G42U G45C], for which the self-cleavage was 0.03. To CCGCCUAACACUGCCAAUGCCGGUCCCAAGCCCGGAUAAAAUUGGAGGGGGCUG [G42U G53U] belongs 0.08. Turning to CCGCCUAACACUGCCAAUGCCGGUCCCAAGCCCGGAUAAAAUUGGAGGGGGCCG [G42U G53C], the self-cleavage stood at 0.05. To CCGCCUAACACUGCCAAUGCCGGUCCCAAGCCCGGAUAAAAUUGGAGGGGGCAG [G42U G53A] belongs 0.1; to CCGCCUAACACUGCCAAUGCCGGUCCCAAGCCCGGAUAAAAUUUGAGGGGGCGG [G42U G44U], 0.15. In the case of CCGCCUAACACUGCCAAUGCCGGUCCCAAGCCCGGAUAAAAUUCGAGGGGGCGG [G42U G44C], the self-cleavage came to 0.26. For CCGCCUAACACUGCCAAUGCCGGUCCCAAGCCCGGAUAAAAUUAGAGGGGGCGG [G42U G44A] the value was 0.35; for CCGCCUAACACUGCCAAUGCCGGUCCCAAGCCCGGACAAAACUGGAGGGGGCGG [G42C U37C], 0.34; for CCGCCUAACACUGCCAAUGCCGGUCCCAAGCCCGGAAAAAACUGGAGGGGGCGG [G42C U37A], 0.21. To CCGCCUAACACUGCCAAUGCCGGUCCCAAGCCCGGAGAAAACUGGAGGGGGCGG [G42C U37G] belongs 0.39. Take CCGCCUAACACUGCCAAUGCCGGUCCCAAGCCCGGAUAAAACUAGAGGGGGCGG [G42C G44A]: the self-cleavage was determined as 0.24. As to CCGCCUAACACUGCCAAUGCCGGUCCCAAGCCCGGAUAAAACUCGAGGGGGCGG [G42C G44C], the self-cleavage came out at 0.19. For CCGCCUAACACUGCCAAUGCCGGUCCCAAGCCCGGAUAAAACUUGAGGGGGCGG [G42C G44U] the value was 0.11; for CCGCCUAACACUGCCAAUGCCGGUCCCAAGCCCGGAUAAAACUGCAGGGGGCGG [G42C G45C], 0.06. For CCGCCUAACACUGCCAAUGCCGGUCCCAAGCCCGGAUAAAACUGUAGGGGGCGG [G42C G45U] the value was 0.05. To CCGCCUAACACUGCCAAUGCCGGUCCCAAGCCCGGAUAAAACUGAAGGGGGCGG [G42C G45A] belongs 0.06; to CCGCCUAACACUGCCAAUGCCGGUCCCAAGCCCGGAUAAAACUGGAGCGGGCGG [G42C G48C], 0.07. Take CCGCCUAACACUGCCAAUGCCGGUCCCAAGCCCGGAUAAAACUGGAGAGGGCGG [G42C G48A]: the self-cleavage was 0.05. Consider CCGCCUAACACUGCCAAUGCCGGUCCCAAGCCCGGAUAAAACUGGAGUGGGCGG [G42C G48U], for which the self-cleavage was determined as 0.04.

As for CCGCCUAACACUGCCAAUGCCGGUCCCAAGCCCGGAUAAAAUUGGACGGGGCGG [G42U G47C], the self-cleavage turned out to be 0.02.

With CCGCCUAACACUGCCAAUGCCGGUCCCAAGCCCGGAUAAAAUUGGAUGGGGCGG [G42U G47U], the self-cleavage is 0.03. To CCGCCUAACACUGCCAAUGCCGGUCCCAAGCCCGGAUAAAAUUGGAAGGGGCGG [G42U G47A] belongs 0.05; to CCGCCUAACACUGCCAAUGCCGGUCCCAAGCCCGGAUAAAACUGGAGGAGGCGG [G42C G49A], 0.06; to CCGCCUAACACUGCCAAUGCCGGUCCCAAGCCCGGAUAAAACUGGAGGUGGCGG [G42C G49U], 0.05. Regarding CCGCCUAACACUGCCAAUGCCGGUCCCAAGCCCGGAUAAAACUGGAGGCGGCGG [G42C G49C], the self-cleavage was 0.07. To CCGCCUAACACUGCCAAUGCCGGUCCCAAGCCCGGAUAAAACUGGAGGGGGCGA [G42C G54A] belongs 0.26; to CCGCCUAACACUGCCAAUGCCGGUCCCAAGCCCGGAUAAAACUGGAGGGGGCGC [G42C G54C], 0.3; to CCGCCUAACACUGCCAAUGCCGGUCCCAAGCCCGGAUAAAACUGGAGGGGGCGU [G42C G54U], 0.43. For CCGCCUAACACUGCCAAUGCCGGUCCCAAGCCCGGAUAAAACUGGAGGGGGCUG [G42C G53U] the value was 0.08; for CCGCCUAACACUGCCAAUGCCGGUCCCAAGCCCGGAUAAAACUGGAGGGGGCCG [G42C G53C], 0.07.
